Reference: ChEMBL document CHEMBL1130152, “7-spirobenzocyclohexyl derivatives of naltrexone, oxymorphone, and hydromorphone as selective opioid receptor ligands” (J Med Chem, 1997)

Experiments:
Cavia porcellus [1] = species on record: Cavia porcellus; test: Agonist activity expressed as percent inhibition of contraction of electrically stimulated guinea pig ileal longitudinal muscle at a concentration of 1 uM; type: functional, Muscle tissue
Summary of the method: (§1)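 Electrically stimulated GPI longitudinal muscle or MVD preparations. Ligands that were not full agonists were tested at 1 µM. Inhibition of contraction was expressed as a percentage of the maximal response. Three or more replicate determinations were run per compound.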

Mus musculus [2] = species on record: Mus musculus; test: Agonist activity expressed as percent inhibition of contraction of electrically stimulated mouse vas deferens at a concentration of 1 uM; type: functional; summary of the method: as §1
[3] = target: Kappa-type opioid receptor (Mus musculus, UniProt P33534); test: Inhibition of [3H]U-69593 binding to Opioid receptor kappa 1 from mouse brain membranes.
Summary of the method: (§2)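 Competition binding of test ligands against tritiated radioligands on mouse brain membranes; the μ site used [3H]DAMGO. IC50 was converted to Ki by the Cheng-Prusoff equation using radioligand concentration and KD. Values are arithmetic means of at least 3 determinations, ±SEM.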

[4] = target: Delta-type opioid receptor (Mus musculus, UniProt P32300); test: Inhibition of [3H]-NTI binding to Opioid receptor delta 1 from mouse brain membranes.; summary of the method: as §2
Mu-type opioid receptor = Mu-type opioid receptor (Mus musculus, UniProt P42866); test: Inhibition of [3H]DAMGO binding to Opioid receptor mu 1 from mouse brain membranes.; summary of the method: as §2
Cavia porcellus [5] = species on record: Cavia porcellus; test: Agonist activity expressed as inhibitory concentration against contraction of electrically stimulated guinea pig ileum; type: functional
Summary of the method: (§3)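 Electrically stimulated smooth muscle: longitudinal muscle of guinea pig ileum (GPI) and mouse vas deferens (MVD). Inhibition of contraction was measured for ligands acting as full agonists, and potency was given as IC50 (nM). Three or more replicate determinations were run per compound.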

Mus musculus [6] = species on record: Mus musculus; test: Agonist activity expressed as inhibitory concentration against contraction of electrically stimulated mouse vas deferens; type: functional; summary of the method: as §3

Mu-type opioid receptor, sequence (P42866 whole entry): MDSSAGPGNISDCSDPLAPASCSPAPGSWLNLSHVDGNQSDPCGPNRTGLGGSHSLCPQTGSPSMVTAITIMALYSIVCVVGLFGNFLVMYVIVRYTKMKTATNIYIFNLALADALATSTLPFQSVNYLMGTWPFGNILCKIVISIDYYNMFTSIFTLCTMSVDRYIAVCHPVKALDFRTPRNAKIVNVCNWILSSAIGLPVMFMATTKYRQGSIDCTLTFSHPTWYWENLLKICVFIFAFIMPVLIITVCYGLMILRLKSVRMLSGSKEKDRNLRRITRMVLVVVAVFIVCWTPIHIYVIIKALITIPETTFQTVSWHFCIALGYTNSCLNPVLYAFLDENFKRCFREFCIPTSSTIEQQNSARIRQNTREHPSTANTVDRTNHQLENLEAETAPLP
Delta-type opioid receptor, sequence (P32300 whole entry): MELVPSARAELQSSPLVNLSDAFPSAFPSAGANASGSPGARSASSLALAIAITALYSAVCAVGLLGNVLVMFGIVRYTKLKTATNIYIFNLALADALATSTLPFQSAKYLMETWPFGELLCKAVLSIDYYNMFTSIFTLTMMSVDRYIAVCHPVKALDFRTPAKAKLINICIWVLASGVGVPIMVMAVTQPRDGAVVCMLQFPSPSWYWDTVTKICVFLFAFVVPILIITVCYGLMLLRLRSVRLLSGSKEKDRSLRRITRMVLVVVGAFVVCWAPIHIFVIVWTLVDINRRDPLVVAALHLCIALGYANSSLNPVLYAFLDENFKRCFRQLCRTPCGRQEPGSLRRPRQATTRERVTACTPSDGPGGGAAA
Kappa-type opioid receptor, sequence (P33534 whole entry): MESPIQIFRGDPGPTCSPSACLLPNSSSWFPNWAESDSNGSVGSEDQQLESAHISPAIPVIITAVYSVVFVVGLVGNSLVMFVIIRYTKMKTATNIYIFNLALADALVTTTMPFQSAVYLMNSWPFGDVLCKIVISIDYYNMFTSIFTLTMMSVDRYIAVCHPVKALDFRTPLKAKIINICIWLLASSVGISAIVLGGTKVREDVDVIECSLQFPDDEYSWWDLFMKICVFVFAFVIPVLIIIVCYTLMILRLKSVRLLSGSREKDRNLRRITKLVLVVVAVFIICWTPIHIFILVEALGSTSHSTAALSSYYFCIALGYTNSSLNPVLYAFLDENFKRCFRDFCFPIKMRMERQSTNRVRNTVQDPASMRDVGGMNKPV

Row | Structure (SMILES) | Max response (Cavia porcellus [1]) | Max response (Mus musculus [2]) | Ki [3] | Ki [4] | Ki (Mu-type opioid receptor) | IC50 (Cavia porcellus [5]) | IC50 (Mus musculus [6])
1 | O=C1[C@@H]2Oc3c(O)ccc4c3C23CCN(CC2CC2)C(C4)[C@]3(O)C[C@]12CCc1ccccc1C2 (stereo not given in full) | 2% | 4% | > 1000 nM | 0.0019 nM | 0.38 nM |  | 
2 | CN1CCC23c4c5ccc(O)c4O[C@H]2C(=O)[C@]2(CCc4ccccc4C2)C[C@H]3C1C5 (stereo not given in full) |  | 17% | > 1000 nM | 182 nM | 119 nM | 107 nM | 
3 | O=C1[C@@H]2Oc3c(O)ccc4c3C23CCN(CC2CC2)C(C4)[C@]3(O)C[C@@]12CCc1ccccc1C2 (stereo not given in full) | 16% | 3% | 147 nM | 0.0041 nM | 0.72 nM |  | 
4 | O=C1[C@@H]2Oc3c(O)ccc4c3[C@@]23CCN(CC2CC2)[C@H](C4)[C@]3(O)CC12Cc1ccccc1C2 | 16% | 8% | > 3000 nM | 0.25 nM | 1.5 nM |  | 
5 | CN1CCC23c4c5ccc(O)c4O[C@H]2C(=O)[C@]2(CCc4ccccc4C2)C[C@@]3(O)C1C5 (stereo not given in full) |  |  | > 3000 nM | 9.3 nM | 28 nM | 629 nM | 28 nM
6 | CN1CC[C@]23c4c5ccc(O)c4O[C@H]2C(=O)C2(Cc4ccccc4C2)C[C@@]3(O)[C@H]1C5 [SPIROINDANYLOXYMORPHONE] | 55% |  | > 3000 nM | 2.8 nM | 14 nM |  | 22 nM
7 | CN1CCC23c4c5ccc(O)c4O[C@H]2C(=O)[C@@]2(CCc4ccccc4C2)C[C@@]3(O)C1C5 (stereo not given in full) |  |  | > 1000 nM | 4.6 nM | 18 nM | 183 nM | 24 nM
8 | CN1CCC23c4c5ccc(O)c4O[C@H]2C(=O)[C@@]2(CCc4ccccc4C2)C[C@H]3C1C5 (stereo not given in full) |  | 42% | 88 nM | 8.3 nM | 2.8 nM | 130 nM | 
